Data from ChEMBL document CHEMBL3797182, “In vitro evaluation of imidazo[4,5-c]quinolin-2-ones as gametocytocidal antimalarial agents” (Bioorg Med Chem Lett, 2016).

Key:
Plasmodium falciparum [1] = assay: Antimalarial activity against chloroquine-sensitive asexual blood stage of Plasmodium falciparum 3D7 infected in RBC after 72 hrs by SYBR Green assay; format: functional, organism-based; settings: 3D7, 72 h
Method in brief: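 Asexual blood-stage P. falciparum 3D7 (chloroquine-sensitive) parasites. 1536-well format, 11-point dose-response, duplicate tests. Torin 2 served as positive control and DMSO as negative control.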

HepG2 = assay: Cytotoxicity against human HepG2 cells assessed as cell viability after 24 hrs; format: cell-based; settings: HepG2, 24 h
Method in brief: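 HepG2 cell viability as general cytotoxicity. 1536-well, 11-point dose-response in duplicate, top concentration 46 μM. Torin 2 positive control, DMSO negative control.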

Plasmodium falciparum [2] = assay: Gametocytocidal activity against chloroquine-sensitive late gametocytic stage (III to V) of Plasmodium falciparum 3D7 after 72 hrs by Alamar Blue assay; format: functional, organism-based; settings: 3D7, 72 h
Method in brief: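 Late-stage (III–V) P. falciparum 3D7 gametocytes. AlamarBlue redox indicator reads cytosolic metabolic activity as a measure of gametocyte viability. 1536-well format, 11-point dose-response, duplicates. Torin 2 positive control, DMSO negative control.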

Plasmodium falciparum [3] = assay: Selectivity ratio of IC50 for chloroquine-sensitive late gametocytic stage (III to V) of Plasmodium falciparum 3D7 to IC50 for chloroquine-sensitive asexual blood stage of Plasmodium falciparum 3D7; format: functional

| Structure (SMILES) | IC50 (Plasmodium falciparum [1]) | IC50 (HepG2) | IC50 (Plasmodium falciparum [2]) | Ratio IC50 (Plasmodium falciparum [3]) |
| --- | --- | --- | --- | --- |
| Nc1ncc(-c2ccc3ncc4[nH]c(=O)n(-c5cccc(C(F)(F)F)c5)c4c3c2)cn1 | 213 nM | 2540 nM | 450 nM | – |
| COc1cccc(-n2c(=O)n(C)c3cnc4ccc(-c5ccc(N)nc5)cc4c32)c1 | 88 nM | 2530 nM | 126 nM | – |
| N#Cc1ccc(-c2ccc3ncc4[nH]c(=O)n(-c5cccc(C(F)(F)F)c5)c4c3c2)cc1 | 2580 nM | > 45000 nM | 6330 nM | 1 |
| N#Cc1ccc(-n2c(=O)[nH]c3cnc4ccc(-c5ccc(N)nc5)cc4c32)cc1 | 386 nM | > 45000 nM | 482 nM | – |
| O=c1[nH]c2cnc3ccc(-c4ccc(O)cc4)cc3c2n1-c1cccc(C(F)(F)F)c1 | 781 nM | 4060 nM | 1470 nM | 1 |
| O=c1[nH]c2cnc3ccc(-c4ccc5[nH]cnc5c4)cc3c2n1-c1cccc(C(F)(F)F)c1 | 214 nM | 3240 nM | 347 nM | – |
| Cn1c(=O)n(C2CCCCC2)c2c3cc(-c4ccc(N)nc4)ccc3ncc21 | 832 nM | 3840 nM | 1880 nM | – |
| Nc1ccc(-c2ccc3ncc4[nH]c(=O)n(C5CCCCC5)c4c3c2)cn1 | 1350 nM | 6500 nM | 2870 nM | – |
| O=c1[nH]c2cnc3ccc(-c4ccncc4)cc3c2n1-c1cccc(C(F)(F)F)c1 | 313 nM | 1500 nM | 1140 nM | – |
| Nc1ccc(-c2ccc3ncc4[nH]c(=O)n(-c5cccc(C(F)(F)F)c5)c4c3c2)cn1 | 91 nM | 3110 nM | 97 nM | – |
| Cc1ccc(-c2ccc3ncc4[nH]c(=O)n(-c5cccc(C(F)(F)F)c5)c4c3c2)cn1 | 180 nM | > 45000 nM | 320 nM | – |
| NC(=O)c1ccc(-c2ccc3ncc4[nH]c(=O)n(-c5cccc(C(F)(F)F)c5)c4c3c2)cc1 | 109 nM | > 45000 nM | 294 nM | 1 |
| Cn1c(=O)n(-c2cccc(C(F)(F)F)c2)c2c3ccccc3ncc21 | 17000 nM | > 45000 nM | 3640 nM | – |
| O=c1[nH]c2cnc3ccccc3c2n1-c1cccc(C(F)(F)F)c1 | 5030 nM | > 45000 nM | 7460 nM | – |
| Cn1c(=O)n(C2CC2)c2c3cc(-c4ccc(N)nc4)ccc3ncc21 | 1160 nM | 11400 nM | 865 nM | – |
| O=c1[nH]c2cnc3ccc(-c4ccc(O)nc4)cc3c2n1-c1cccc(C(F)(F)F)c1 | 412 nM | > 45000 nM | 4630 nM | – |
| Cn1c(=O)n(-c2ccc(C#N)cc2)c2c3cc(-c4ccc(N)nc4)ccc3ncc21 | 98 nM | > 45000 nM | 118 nM | – |
| O=c1[nH]c2cnc3ccc(-c4ccc(Cl)cc4)cc3c2n1-c1cccc(C(F)(F)F)c1 | 1690 nM | > 45000 nM | 3560 nM | 1 |
| Cn1c(=O)n(-c2ccccc2)c2c3cc(-c4ccc(N)nc4)ccc3ncc21 | 69 nM | 6540 nM | 219 nM | – |
| Nc1cccc(-c2ccc3ncc4[nH]c(=O)n(-c5cccc(C(F)(F)F)c5)c4c3c2)c1 | 275 nM | 6170 nM | 637 nM | 1 |
| O=c1[nH]c2cnc3ccc(-c4ccccc4)cc3c2n1-c1cccc(C(F)(F)F)c1 | 4040 nM | > 45000 nM | 18400 nM | 4.6 |
| N#Cc1cccc(-c2ccc3ncc4[nH]c(=O)n(-c5cccc(C(F)(F)F)c5)c4c3c2)c1 | 874 nM | > 45000 nM | 2790 nM | 1 |
| CC(=O)Nc1ccc(-c2ccc3ncc4[nH]c(=O)n(-c5cccc(C(F)(F)F)c5)c4c3c2)cn1 | 81 nM | > 45000 nM | 186 nM | – |
| O=c1[nH]c2cnc3ccc(-c4ccc(F)cc4)cc3c2n1-c1cccc(C(F)(F)F)c1 | 1570 nM | > 45000 nM | 1830 nM | 1 |
| Nc1ccc(-c2ccc3ncc4[nH]c(=O)n(-c5ccc(C(F)(F)F)cc5)c4c3c2)cn1 | 530 nM | > 45000 nM | 576 nM | – |
| O=c1[nH]c2cnc3ccc(-c4cnc5ccccc5c4)cc3c2n1-c1cccc(C(F)(F)F)c1 | 15400 nM | > 45000 nM | 2350 nM | – |
| COc1ccc(-n2c(=O)n(C)c3cnc4ccc(-c5ccc(N)nc5)cc4c32)cc1 | 47 nM | 2340 nM | 148 nM | – |
| O=c1[nH]c2cnc3ccc(-c4cccnc4)cc3c2n1-c1cccc(C(F)(F)F)c1 | 2820 nM | 2250 nM | 11400 nM | – |

The next lines start with results.

| IC50 (Plasmodium falciparum [1]) | Structure (SMILES) | IC50 (HepG2) | IC50 (Plasmodium falciparum [2]) | Ratio IC50 (Plasmodium falciparum [3]) |
| --- | --- | --- | --- | --- |
| 17 nM | Cn1c(=O)n(-c2cccc(C(F)(F)F)c2)c2c3cc(-c4cnc(N)nc4)ccc3ncc21 | 1330 nM | 52 nM | – |
| 65 nM | Cn1c(=O)n(-c2cccc(C(F)(F)F)c2)c2c3cc(-c4ccc5[nH]cnc5c4)ccc3ncc21 | 2630 nM | 157 nM | – |
| 452 nM | Cn1c(=O)n(-c2cccc(C(F)(F)F)c2)c2c3cc(-c4ccc(S(N)(=O)=O)cc4)ccc3ncc21 | > 45000 nM | 816 nM | 1 |
| 114 nM | Cn1c(=O)n(-c2cccc(C(F)(F)F)c2)c2c3cc(-c4ccc(O)cc4)ccc3ncc21 | 2330 nM | 229 nM | 1 |
| 25 nM | CC(=O)Nc1ccc(-c2ccc3ncc4c(c3c2)n(-c2cccc(C(F)(F)F)c2)c(=O)n4C)cn1 | 3980 nM | 42 nM | – |
| 95 nM | Cn1c(=O)n(-c2cccc(C(F)(F)F)c2)c2c3cc(-c4cccnc4)ccc3ncc21 | 10300 nM | 236 nM | – |
| 21 nM | Cc1ccc(-c2ccc3ncc4c(c3c2)n(-c2cccc(C(F)(F)F)c2)c(=O)n4C)cn1 | 14500 nM | 81 nM | – |
| 5780 nM | Cn1c(=O)n(-c2cccc(C(F)(F)F)c2)c2c3cc(-c4cnc5ccccc5c4)ccc3ncc21 | 31600 nM | 5270 nM | – |
| 93 nM | Cn1c(=O)n(-c2cccc(C(F)(F)F)c2)c2c3cc(-c4ccncc4)ccc3ncc21 | 1730 nM | 359 nM | – |
| 77 nM | Cn1c(=O)n(-c2cccc(C(F)(F)F)c2)c2c3cc(-c4cccc(N)c4)ccc3ncc21 | 13900 nM | 145 nM | 1 |
| 578 nM | Cn1c(=O)n(-c2cccc(C(F)(F)F)c2)c2c3cc(-c4ccc(S(C)(=O)=O)cc4)ccc3ncc21 | > 45000 nM | 855 nM | 1 |
| 5190 nM | Cc1ccc(-c2ccc3ncc4[nH]c(=O)n(-c5cccc(C(F)(F)F)c5)c4c3c2)cc1 | > 45000 nM | 7050 nM | 1 |
| 86 nM | Cn1c(=O)n(-c2cccc(C(F)(F)F)c2)c2c3cc(-c4ccc(N)cc4)ccc3ncc21 | 5530 nM | 87 nM | 1 |
| 3930 nM | CCn1c(=O)n(-c2cccc(C(F)(F)F)c2)c2c3cc(-c4ccc(Cl)cc4)ccc3ncc21 | > 45000 nM | 10400 nM | 1 |
| 184 nM | Cn1c(=O)n(-c2cccc(C(F)(F)F)c2)c2c3cc(-c4cccc(C#N)c4)ccc3ncc21 | > 45000 nM | 2160 nM | 11.7 |
| 104 nM | Cn1c(=O)n(-c2ccc(C(F)(F)F)cc2)c2c3cc(-c4ccc(N)nc4)ccc3ncc21 | > 45000 nM | 237 nM | – |
| 1160 nM | CS(=O)(=O)c1ccc(-c2ccc3ncc4[nH]c(=O)n(-c5cccc(C(F)(F)F)c5)c4c3c2)cc1 | > 45000 nM | 1110 nM | 1 |
| 7330 nM | Cn1c(=O)n(-c2cccc(C(F)(F)F)c2)c2c3cc(-c4ccc(C#N)cc4)ccc3ncc21 | > 45000 nM | 11000 nM | 1 |
| 7 nM | Cn1c(=O)n(-c2cccc(C(F)(F)F)c2)c2c3cc(-c4ccc(N)nc4)ccc3ncc21 | 2600 nM | 28 nM | 4 |
| 38 nM | Cn1c(=O)n(-c2cccc(C(F)(F)F)c2)c2c3cc(-c4ccc(C(N)=O)cc4)ccc3ncc21 | 4690 nM | 497 nM | 10 |
| 283 nM | Nc1ccc(-c2ccc3ncc4[nH]c(=O)n(-c5cccc(C(F)(F)F)c5)c4c3c2)cc1 | 7230 nM | 3270 nM | 11.6 |
| 183 nM | CCn1c(=O)n(-c2cccc(C(F)(F)F)c2)c2c3cc(-c4ccc(N)nc4)ccc3ncc21 | 3680 nM | 205 nM | – |
| 948 nM | NS(=O)(=O)c1ccc(-c2ccc3ncc4[nH]c(=O)n(-c5cccc(C(F)(F)F)c5)c4c3c2)cc1 | > 45000 nM | 2330 nM | 1 |
| 158 nM | Cn1c(=O)n(-c2cccc(C(F)(F)F)c2)c2c3cc(-c4ccc(O)nc4)ccc3ncc21 | 23500 nM | 294 nM | – |
| 442 nM | Cn1c(=O)n(-c2cccc(C(F)(F)F)c2)c2c3cc(-c4ccccc4)ccc3ncc21 | > 45000 nM | 4710 nM | 10.7 |
| 1750 nM | Cn1c(=O)n(-c2cccc(C(F)(F)F)c2)c2c3cc(-c4ccc(Cl)cc4)ccc3ncc21 | > 45000 nM | 1860 nM | 1 |
| 3180 nM | Cn1c(=O)n(-c2cccc(C(F)(F)F)c2)c2c3cc(-c4ccc(F)cc4)ccc3ncc21 | > 45000 nM | 5590 nM | 1 |
